Data as given in ChEMBL document CHEMBL1135734, “Side-chain lactam-bridge conformational constraints differentiate the activities of salmon and human calcitonins and reveal a new design concept for potent calcitonin analogues” (J Med Chem, 2002).

Key:
[1] = target: T1, Calcitonin receptor (Rattus norvegicus) (UniProt P32214); test: Affinity for calcitonin receptor of rat brain relative to [125I]-salmon calcitonin
T1 sequence (whole entry): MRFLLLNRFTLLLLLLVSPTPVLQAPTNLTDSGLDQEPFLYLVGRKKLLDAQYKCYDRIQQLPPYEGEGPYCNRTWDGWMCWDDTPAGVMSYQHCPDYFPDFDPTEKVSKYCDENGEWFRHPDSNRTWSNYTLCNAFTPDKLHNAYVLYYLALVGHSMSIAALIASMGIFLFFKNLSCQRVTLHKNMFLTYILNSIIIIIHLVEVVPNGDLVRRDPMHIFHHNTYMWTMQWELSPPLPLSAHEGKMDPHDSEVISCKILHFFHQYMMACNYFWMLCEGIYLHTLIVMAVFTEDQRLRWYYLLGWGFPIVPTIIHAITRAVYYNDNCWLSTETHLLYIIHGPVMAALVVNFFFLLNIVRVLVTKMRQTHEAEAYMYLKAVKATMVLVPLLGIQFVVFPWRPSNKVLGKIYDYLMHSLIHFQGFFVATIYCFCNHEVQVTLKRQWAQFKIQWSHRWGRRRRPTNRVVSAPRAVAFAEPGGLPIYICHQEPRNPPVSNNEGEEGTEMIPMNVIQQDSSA
Summary of the method: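 Male Sprague–Dawley rat (250–350 g) brain membranes (~0.63 mg protein/tube) were shaken on ice for 30 min with 10 pM final [125I-Tyr22]sCT and competitor in 50 mM Tris-HCl pH 7.4 with 34 μM bacitracin. Tubes were centrifuged and the pellets washed, SDS-solubilized and scintillation counted. Nonspecific binding was taken with 1 μM sCT. IC50 came from probit analysis, and relative affinity set sCT = 100%.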

[2] = target: T2, Calcitonin receptor (Homo sapiens) (UniProt P30988)
T2 sequence (whole entry): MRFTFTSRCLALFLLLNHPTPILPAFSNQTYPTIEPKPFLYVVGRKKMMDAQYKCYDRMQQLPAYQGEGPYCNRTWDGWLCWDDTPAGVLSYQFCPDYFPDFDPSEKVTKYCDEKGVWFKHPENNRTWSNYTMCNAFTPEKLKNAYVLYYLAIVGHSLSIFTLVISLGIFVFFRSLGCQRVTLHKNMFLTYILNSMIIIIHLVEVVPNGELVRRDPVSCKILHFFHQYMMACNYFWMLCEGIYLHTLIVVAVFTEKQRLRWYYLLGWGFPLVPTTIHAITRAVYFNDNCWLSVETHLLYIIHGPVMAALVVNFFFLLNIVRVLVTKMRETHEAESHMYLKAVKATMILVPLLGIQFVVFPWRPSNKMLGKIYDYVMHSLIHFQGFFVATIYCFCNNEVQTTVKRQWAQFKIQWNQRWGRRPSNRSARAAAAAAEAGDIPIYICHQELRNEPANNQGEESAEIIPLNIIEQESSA

| Relative affinity [1] | ED50 [2] | SMILES |
| --- | --- | --- |
| < 0.0075 | 104 nM | CC[C@H](C)[C@H](NC(=O)[C@H](C)NC(=O)[C@@H](NC(=O)[C@H](CCC(N)=O)NC(=O)[C@H]1CCCN1C(=O)[C@H](Cc1ccccc1)NC(=O)[C@@H](N[C@@H](Cc1c[nH]cn1)C(=O)NC(CCCCN)C(=O)[C@@H]1CCCN1C(=O)[C@H](CC(N)=O)NC(=O)[C@H](Cc1ccccc1)NC(=O)[C@H](CC(=O)O)NC(=O)[C@H](CCC(N)=O)NC(=O)[C@@H](NC(=O)[C@H](Cc1ccc(O)cc1)NC(=O)[C@@H](NC(=O)CNC(=O)[C@H](CC(C)C)NC(=O)[C@H](CCSC)NC(=O)[C@H](CS)NC(=O)[C@@H](NC(=O)[C@H](CO)NC(=O)[C@H](CC(C)C)NC(=O)[C@H](CC(N)=O)NC(=O)CNC(=O)[C@@H](N)CS)[C@@H](C)O)[C@@H](C)O)[C@@H](C)O)[C@@H](C)O)[C@@H](C)O)C(=O)NCC(=O)N[C@H](C(=O)NCC(=O)N[C@@H](C)C(=O)N1CCC[C@@H]1C(N)=O)C(C)C (stereo partly specified) |
| 150 | 0.053 nM | CC(C)C[C@H](NC(=O)[C@H](CCCCN)NC(=O)CNC(=O)[C@H](CC(C)C)NC(=O)[C@@H](NC(=O)[C@H](CS)NC(=O)[C@@H](NC(=O)[C@H](CO)NC(=O)[C@H](CC(C)C)NC(=O)[C@H](CC(N)=O)NC(=O)[C@H](CO)NC(=O)[C@@H](N)CS)[C@@H](C)O)C(C)C)C(=O)N[C@@H](CO)C(=O)N[C@@H](CCC(N)=O)C(=O)N[C@@H](CCC(=O)O)C(=O)N[C@@H](CC(C)C)C(=O)N[C@H]1CC(=O)NCCC[C@@H](C(=O)N[C@@H](Cc2ccc(O)cc2)C(=O)N2CCC[C@@H]2C(=O)N[C@@H](CCCN=C(N)N)C(=O)N[C@H](C(=O)N[C@@H](CC(N)=O)C(=O)N[C@H](C(=O)NCC(=O)N[C@@H](CO)C(=O)NCC(=O)N[C@H](C(=O)N2CCC[C@@H]2C(N)=O)[C@@H](C)O)[C@@H](C)O)[C@@H](C)O)NC(=O)[C@H](Cc2cn(N)cn2)NC(=O)[C@H](CC(C)C)NC(=O)[C@H](CCCCN)NC1=O |
| < 0.0075 | 22 nM | CC[C@H](C)[C@H](NC(=O)[C@H](C)NC(=O)[C@@H](NC(=O)[C@H](CCC(N)=O)NC(=O)[C@H]1CCCN1C(=O)[C@H](Cc1ccccc1)NC(=O)[C@@H](N[C@@H](Cc1c[nH]cn1)C(=O)N1CCC[C@H]1C(=O)[C@H](CCCCN)NC(=O)[C@H](CC(N)=O)NC(=O)[C@H](Cc1ccccc1)NC(=O)[C@H](CC(=O)O)NC(=O)[C@H](CCC(N)=O)NC(=O)[C@@H](NC(=O)[C@H](Cc1ccc(O)cc1)NC(=O)[C@@H](NC(=O)CNC(=O)[C@H](CC(C)C)NC(=O)[C@H](CCSC)NC(=O)[C@H](CS)NC(=O)[C@@H](NC(=O)[C@H](CO)NC(=O)[C@H](CC(C)C)NC(=O)[C@H](CC(N)=O)NC(=O)CNC(=O)[C@@H](N)CS)[C@@H](C)O)[C@@H](C)O)[C@@H](C)O)[C@@H](C)O)[C@@H](C)O)C(=O)NCC(=O)N[C@H](C(=O)NCC(=O)N[C@@H](C)C(=O)N1CCC[C@@H]1C(N)=O)C(C)C |
| 100 | 0.115 nM | CC(C)C[C@H](NC(=O)[C@H](CCCCN)NC(=O)CNC(=O)[C@H](CC(C)C)NC(=O)[C@@H](NC(=O)[C@H](CS)NC(=O)[C@@H](NC(=O)[C@H](CO)NC(=O)[C@H](CC(C)C)NC(=O)[C@H](CC(N)=O)NC(=O)[C@H](CO)NC(=O)[C@@H](N)CS)[C@@H](C)O)C(C)C)C(=O)N[C@@H](CO)C(=O)N[C@@H](CCC(N)=O)C(=O)N[C@@H](CCC(=O)O)C(=O)N[C@@H](CC(C)C)C(=O)N[C@@H](Cc1c[nH]cn1)C(=O)N[C@@H](CCCCN)C(=O)N[C@@H](CC(C)C)C(=O)N[C@@H](CCC(N)=O)C(=O)N[C@H](C(=O)N[C@@H](Cc1ccc(O)cc1)C(=O)N1CCC[C@@H]1C(=O)N[C@@H](CCCN=C(N)N)C(=O)N[C@H](C(=O)N[C@@H](CC(N)=O)C(=O)N[C@H](C(=O)NCC(=O)N[C@@H](CO)C(=O)NCC(=O)N[C@H](C(=O)N1CCC[C@@H]1C(N)=O)[C@@H](C)O)[C@@H](C)O)[C@@H](C)O)[C@@H](C)O |
| 0.02 | 99 nM | CC[C@H](C)[C@H](NC(=O)[C@H](C)NC(=O)[C@@H](NC(=O)[C@H](CCC(N)=O)NC(=O)[C@@H]1CCCN1C(=O)[C@H](Cc1ccccc1)NC(=O)[C@@H](N[C@@H](Cc1c[nH]cn1)C(=O)N[C@@H](Cc1ccccc1)C(=O)[C@@H]1CCCN1C(=O)[C@H](CC(N)=O)NC(=O)[C@H](Cc1ccccc1)NC(=O)[C@H](CC(=O)O)NC(=O)[C@H](CCC(N)=O)NC(=O)[C@@H](NC(=O)[C@H](Cc1ccc(O)cc1)NC(=O)[C@@H](NC(=O)CNC(=O)[C@H](CC(C)C)NC(=O)[C@H](CCSC)NC(=O)[C@H](CS)NC(=O)[C@@H](NC(=O)[C@H](CO)NC(=O)[C@H](CC(C)C)NC(=O)[C@H](CC(N)=O)NC(=O)CNC(=O)[C@@H](N)CS)[C@@H](C)O)[C@@H](C)O)[C@@H](C)O)[C@@H](C)O)[C@H](C)O)C(=O)NCC(=O)N[C@H](C(=O)NCC(=O)N[C@@H](C)C(=O)N1CCC[C@H]1C(N)=O)C(C)C |
| 120 | 0.091 nM | CC(C)C[C@H](NC(=O)[C@H](CCCCN)NC(=O)CNC(=O)[C@H](CC(C)C)NC(=O)[C@@H](NC(=O)[C@H](CS)NC(=O)[C@@H](NC(=O)[C@H](CO)NC(=O)[C@H](CC(C)C)NC(=O)[C@H](CC(N)=O)NC(=O)[C@H](CO)NC(=O)[C@@H](N)CS)[C@@H](C)O)C(C)C)C(=O)N[C@@H](CO)C(=O)N[C@@H](CCC(N)=O)C(=O)N[C@@H](CCC(=O)O)C(=O)N[C@@H](CC(C)C)C(=O)N[C@H]1CC(=O)NCCC[C@@H](C(=O)N[C@@H](Cc2ccc(O)cc2)C(=O)N2CCC[C@@H]2C(=O)N[C@@H](CCCN=C(N)N)C(=O)N[C@H](C(=O)N[C@@H](CC(N)=O)C(=O)N[C@H](C(=O)NCC(=O)N[C@@H](CO)C(=O)NCC(=O)N[C@H](C(=O)N2CCC[C@@H]2C(N)=O)[C@@H](C)O)[C@@H](C)O)[C@@H](C)O)NC(=O)[C@H](CCC(N)=O)NC(=O)[C@H](CC(C)C)NC(=O)[C@H](CCCCN)NC1=O |
| 210 | 0.075 nM | CC(C)C[C@H](NC(=O)[C@H](CCCCN)NC(=O)CNC(=O)[C@H](CC(C)C)NC(=O)[C@@H](NC(=O)[C@H](CS)NC(=O)[C@@H](NC(=O)[C@H](CO)NC(=O)[C@H](CC(C)C)NC(=O)[C@H](CC(N)=O)NC(=O)[C@H](CO)NC(=O)[C@@H](N)CS)[C@@H](C)O)C(C)C)C(=O)N[C@@H](CO)C(=O)N[C@@H](CCC(N)=O)C(=O)N[C@@H](CCC(=O)O)C(=O)N[C@@H](CC(C)C)C(=O)N[C@H]1CC(=O)NCCCC[C@@H](C(=O)N[C@@H](Cc2ccc(O)cc2)C(=O)N2CCC[C@@H]2C(=O)N[C@@H](CCCN=C(N)N)C(=O)N[C@H](C(=O)N[C@@H](CC(N)=O)C(=O)N[C@H](C(=O)NCC(=O)N[C@@H](CO)C(=O)NCC(=O)N[C@H](C(=O)N2CCC[C@@H]2C(N)=O)[C@@H](C)O)[C@@H](C)O)[C@@H](C)O)NC(=O)[C@H](Cc2cn(N)cn2)NC(=O)[C@H](CC(C)C)NC(=O)[C@H](CCCCN)NC1=O |
| 92 | 0.046 nM | CCCC[C@H](NC(=O)[C@H](Cc1c[nH]cn1)NC(=O)[C@H](CC(C)C)NC(=O)[C@H](CCCCN)NC(=O)[C@H](CC(N)=O)NC(=O)[C@H](CC(C)C)NC(=O)[C@H](CCC(=O)O)NC(=O)[C@H](CCC(N)=O)NC(=O)[C@H](CO)NC(=O)[C@H](CC(C)C)NC(=O)[C@H](CCCCN)NC(=O)CNC(=O)[C@H](CC(C)C)NC(=O)[C@@H](NC(=O)[C@H](CS)NC(=O)[C@@H](NC(=O)[C@H](CO)NC(=O)[C@H](CC(C)C)NC(=O)[C@H](CC(N)=O)NC(=O)[C@H](CO)NC(=O)[C@@H](N)CS)[C@@H](C)O)C(C)C)C(=O)N[C@@H](Cc1ccc(O)cc1)C(=O)N1CCC[C@@H]1C(=O)N[C@@H](CCCN=C(N)N)C(=O)N[C@H](C(=O)N[C@@H](CC(N)=O)C(=O)N[C@H](C(=O)NCC(=O)N[C@@H](CO)C(=O)NCC(=O)N[C@H](C(=O)N1CCC[C@@H]1C(N)=O)[C@@H](C)O)[C@@H](C)O)[C@@H](C)O |
